Converted amounts (≈) assume the structure as drawn.

Series [1] has as its system P388. The experiment in a line: Antitumor activity against mouse P388 cells allografted in female CDF1 mouse assessed as change in body weight at 200 mg/kg, ip administered daily for 9 days as Klucel suspension starting 24 hrs after tumor inoculation. In kind it is functional. Particulars: route intraperitoneal. The procedure, abridged:
(§1)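 Ascitic fluid carrying P388 cells was inoculated ip. Compound was given ip in nine daily doses, starting 24 h after inoculation, in Klucel (hydroxypropylcellulose) suspension or in saline with Tween-80. Body-weight difference (treated minus control) was recorded on day 5. Survival was scored as %T/C of median survival time, and 30-day survival counted as cure.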

Series [2] relates to Mus musculus. The experiment in a line: Toxicity in female CDF1 mouse allografted with mouse P388 cells assessed as animal survival at 12.5 mg/kg, ip administered daily for 9 days as Klucel suspension starting 24 hrs after tumor inoculation. Particulars: in vivo. Set-up: dose 12.5 mg/kg, route intraperitoneal. The format is organism-based. The gist of the method:
(§2)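 P-388 leukemia ascitic fluid inoculated ip. Compound given ip as a suspension in Klucel (hydroxypropylcellulose), once daily for nine doses beginning 24 h post-inoculation. Acute toxicity assessed as toxicity-day survivors per group. Survival was followed up to 30 days, with 30-day survival counted as "cure". Follows NCI screening protocols.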

Series [3] can be described thus: Cytotoxicity against human 9KB cells treated as ethanol solution. The format is functional. The settings on record: read-out: ED50 (the source's name). The gist of the method: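 Compound applied as an ethanol solution; activity read out as ED50 under the general screening protocol.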
Series [4] deals with P388. The experiment in a line: Antitumor activity against mouse P388 cells allografted in female CDF1 mouse assessed as change in body weight at 12.5 mg/kg, ip administered daily for 9 days as Klucel suspension starting 24 hrs after tumor inoculation. The format is functional. Particulars: route intraperitoneal. The gist of the method:
as §1

The test system of series [5] is P388. The experiment in a line: Antitumor activity against mouse P388 cells allografted in female CDF1 mouse assessed as disease cures by measuring 30-days host survival at 12.5 mg/kg, ip administered daily for 9 days as Klucel suspension starting 24 hrs after tumor inoculation relative to control. Particulars: route intraperitoneal. The format is functional. The gist of the method: (§3)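 P388 leukemia given as an ascitic fluid cell inoculum, ip, to mice of the strain and sex in each line. Nine daily ip doses were given in a Klucel (hydroxypropylcellulose) suspension, starting 24 h after inoculation. Read-out is median survival time as %T/C, with >125 taken as significant; a "cure" means 30-day survival.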

The subject of series [6] is P388. The experiment in a line: Antitumor activity against mouse P388 cells allografted in female CDF1 mouse assessed as disease cures by measuring 30-days host survival at 200 mg/kg, ip administered daily for 9 days as Klucel suspension starting 24 hrs after tumor inoculation relative to control. The format is functional. Particulars: route intraperitoneal. The gist of the method: as §3

For series [7], the system named is L1210. The experiment in a line: Antileukemic activity against mouse L1210 cells allografted in female BDF1 mouse assessed as host mean survival time at 200 mg/kg, ip administered daily for 9 days as Klucel suspension starting 24 hrs after tumor inoculation relative to control. The settings on record: route intraperitoneal. In kind it is functional. The gist of the method: (§4)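 L1210 leukemia given as an ascitic fluid cell inoculum, ip, to mice of the strain and sex in each line. Test material was given ip for nine daily doses starting 24 h after inoculation, in a Klucel (hydroxypropylcellulose) suspension. Read-out is mean survival time as %T/C versus controls, with >125 taken as significant.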

Series [8] relates to Mus musculus. The experiment in a line: Toxicity in female CDF1 mouse allografted with mouse P388 cells assessed as animal survival at 100 mg/kg, ip administered daily for 9 days as Klucel suspension starting 24 hrs after tumor inoculation. The format is organism-based. Set-up: dose 100 mg/kg, route intraperitoneal. The settings on record: in vivo. The procedure, abridged: as §2

For series [9], the system named is Mus musculus. The experiment in a line: Toxicity in female CDF1 mouse allografted with mouse P388 cells assessed as animal survival at 25 mg/kg, ip administered daily for 9 days as Klucel suspension starting 24 hrs after tumor inoculation. The format is organism-based. Further details: dose 25 mg/kg, route intraperitoneal. Particulars: in vivo. The procedure, abridged:
as §2

The subject of series [10] is P388. The experiment in a line: Antitumor activity against mouse P388 cells allografted in female CDF1 mouse assessed as disease cures by measuring 30-days host survival at 50 mg/kg, ip administered daily for 9 days as Klucel suspension starting 24 hrs after tumor inoculation relative to control. In kind it is functional. Particulars: route intraperitoneal. The gist of the method:
as §3

Series [11] relates to Mus musculus. The experiment in a line: Toxicity in female CDF1 mouse allografted with mouse P388 cells assessed as animal survival at 50 mg/kg, ip administered daily for 9 days as Klucel suspension starting 24 hrs after tumor inoculation. In kind it is organism-based. Set-up: dose 50 mg/kg, route intraperitoneal. Particulars: in vivo. The procedure, abridged:
as §2

Series [12] concerns P388. The experiment in a line: Antitumor activity against mouse P388 cells allografted in female CDF1 mouse assessed as change in body weight at 100 mg/kg, ip administered daily for 9 days as Klucel suspension starting 24 hrs after tumor inoculation. The format is functional. The settings on record: route intraperitoneal. The procedure, abridged:
as §1

Series [13] relates to Mus musculus. The experiment in a line: Toxicity in female BDF1 mouse allografted with mouse L1210 cells assessed as animal survival at 50 mg/kg, ip administered daily for 9 days as Klucel suspension starting 24 hrs after tumor inoculation measured on fifth day. The format is organism-based. Set-up: dose 50 mg/kg, route intraperitoneal. Particulars: in vivo. The procedure, abridged:
(§5)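 L1210 leukemia passaged as ascitic fluid and inoculated ip. Test agent given ip as a Klucel (hydroxypropylcellulose) suspension, nine daily doses starting 24 h after tumor inoculation. Acute toxicity read as toxicity-day survivors per group (out of 6), recorded on day 5. Animal weight difference T − C was also recorded. Follows NCI screening protocols.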

In series [14] the test system is P388. The experiment in a line: Antitumor activity against mouse P388 cells allografted in female CDF1 mouse assessed as disease cures by measuring 30-days host survival at 25 mg/kg, ip administered daily for 9 days as Klucel suspension starting 24 hrs after tumor inoculation relative to control. In kind it is functional. The settings on record: route intraperitoneal. The gist of the method:
as §3

In series [15] the test system is P388. The experiment in a line: Antitumor activity against mouse P388 cells allografted in female CDF1 mouse assessed as change in body weight at 50 mg/kg, ip administered daily for 9 days as Klucel suspension starting 24 hrs after tumor inoculation. Particulars: route intraperitoneal. The format is functional. The procedure, abridged: as §1
For series [16], the system named is L1210. The experiment in a line: Antileukemic activity against mouse L1210 cells allografted in female BDF1 mouse assessed as host mean survival time at 100 mg/kg, ip administered daily for 9 days as Klucel suspension starting 24 hrs after tumor inoculation relative to control. In kind it is functional. Particulars: route intraperitoneal. The procedure, abridged:
as §4

Series [17] has as its system L1210. The experiment in a line: Antileukemic activity against mouse L1210 cells allografted in female BDF1 mouse assessed as change in body weight at 50 mg/kg, ip administered daily for 9 days as Klucel suspension starting 24 hrs after tumor inoculation. The format is functional. The settings on record: route intraperitoneal. The gist of the method: (§6)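 Ascitic fluid carrying L1210 cells was inoculated ip. Compound was given ip as a Klucel (hydroxypropylcellulose) suspension in nine daily doses, starting 24 h after inoculation. Body-weight difference (treated minus control) was recorded on day 5. Survival was scored as %T/C of mean survival time.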

In series [18] the test system is L1210. The experiment in a line: Antileukemic activity against mouse L1210 cells allografted in female BDF1 mouse assessed as host mean survival time at 50 mg/kg, ip administered daily for 9 days as Klucel suspension starting 24 hrs after tumor inoculation relative to control. In kind it is functional. Particulars: route intraperitoneal. The procedure, abridged:
as §4

The test system of series [19] is L1210. The experiment in a line: Antileukemic activity against mouse L1210 cells allografted in female BDF1 mouse assessed as change in body weight at 100 mg/kg, ip administered daily for 9 days as Klucel suspension starting 24 hrs after tumor inoculation. The format is functional. The settings on record: route intraperitoneal. The gist of the method:
as §6

Series [20] relates to P388. The experiment in a line: Antitumor activity against mouse P388 cells allografted in female CDF1 mouse assessed as change in body weight at 25 mg/kg, ip administered daily for 9 days as Klucel suspension starting 24 hrs after tumor inoculation. In kind it is functional. The settings on record: route intraperitoneal. The gist of the method:
as §1

The test system of series [21] is Mus musculus. The experiment in a line: Toxicity in female BDF1 mouse allografted with mouse L1210 cells assessed as animal survival at 200 mg/kg, ip administered daily for 9 days as Klucel suspension starting 24 hrs after tumor inoculation measured on fifth day. In kind it is organism-based. Further details: dose 200 mg/kg, route intraperitoneal. The settings on record: in vivo. The procedure, abridged: as §5

For series [22], the system named is L1210. The experiment in a line: Antileukemic activity against mouse L1210 cells allografted in female BDF1 mouse assessed as change in body weight at 200 mg/kg, ip administered daily for 9 days as Klucel suspension starting 24 hrs after tumor inoculation. In kind it is functional. Particulars: route intraperitoneal. The gist of the method: as §6
The test system of series [23] is P388. The experiment in a line: Antitumor activity against mouse P388 cells allografted in female CDF1 mouse assessed as disease cures by measuring 30-days host survival at 100 mg/kg, ip administered daily for 9 days as Klucel suspension starting 24 hrs after tumor inoculation relative to control. The format is functional. The settings on record: route intraperitoneal. The gist of the method:
as §3

With `CNC(=O)OCc1c(COC(=O)NC)c(-c2ccc(OC)cc2)n2c1CCC2`, the Activity in the series with P388 [1] is reported as -3.6 g; in the series on Mus musculus [2], “Non-toxic”; in the series on P388 [4] it was -3.2 g; in the series on Mus musculus [8], “Non-toxic”; with Mus musculus [9], “Non-toxic”; in the series with Mus musculus [11], “Non-toxic”. Further, the Activity in the series with P388 [12] is reported as -3.7 g; in the series with Mus musculus [13], “Non-toxic”; in the series on P388 [15], -4 g; with L1210 [17], -2.3 g; in the series with L1210 [19], -4.8 g; in the series on P388 [20], -3.3 g. Also, the Activity result in the series on Mus musculus [21] is reported as “Non-toxic”; with L1210 [22], -5 g. In series [3], the EC50 amounted to 21 µg/mL (≈ 54.2 µM). Moreover, the T/C in the series on P388 [5] is 132%; in the series with P388 [6] it was 55%; with L1210 [7], 98%; with P388 [10], 131%; with P388 [14] it was 132%; in the series on L1210 [16] it was 117%. Moreover, the T/C in the series on L1210 [18] was 109%; in the series with P388 [23], 129%.

The values are drawn from ChEMBL document CHEMBL3244396, “Synthesis and antileukemic activity of 5-substituted 2,3-dihydro-6,7-bis(hydroxymethyl)-1H-pyrrolizine diesters” (J Med Chem, 1977).
